From ChEMBL document CHEMBL1811907, “Chemical and biological evaluation of dipeptidyl boronic acid proteasome inhibitors for use in prodrugs and pro-soft drugs targeting solid tumors” (J Med Chem, 2011)

Columns and labels:
HEK293 = assay: Ratio of IC50 for intracellular chymotrypsin-like activity of 20S proteasome in human HEK293 cells to IC50 for in vitro chymotrypsin-like activity of 20S proteasome; format: cell-based
[1] = Ratio of CC50 for human follicular small-cell lymphocytic leukemia cells to IC50 for intracellular chymotrypsin-like activity of 20S proteasome in human HEK293 cells
[2] = Cytotoxicity against human HEK293 cells after 24 hrs by MTT assay; format: cell-based
Outline: (§1)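 Cells seeded at 3.2 × 10⁴ per well, grown 24 h at 37 °C, 5% CO₂, then exposed to inhibitor dilutions 24 h. Inhibitor from 0.1 M ethanol stock, pre-equilibrated overnight in pH 2.0 or pH 7.6 buffer. MTT (5 mg/mL) added for 3 h; formazan dissolved overnight in acidic Triton/isopropanol; A570 read. Quadruplicates; variable-slope sigmoidal fit.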

[3] = Cytotoxicity against human FSCLL cells after 24 hrs by MTT assay; format: cell-based; outline: as §1
[4] = Inhibition of chymotrypsin-like activity of 20S proteasome using suc-LLVY-AMC as substrate preincubated for 10 mins before substrate addition at pH 7.6 by fluorescence assay
Outline: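 Inhibitor from 0.1 M ethanol stock diluted into pH 7.6 buffer (25 mM HEPES, 0.5 mM EDTA) and equilibrated overnight at room temperature (24 h per text). SDS-activated 20S proteasome preincubated 10 min with inhibitor before Suc-LLVY-AMC; fluorescence ex 360/em 460 nm after 30 min. Quadruplicates; variable-slope sigmoidal fit.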

[5] = Inhibition of chymotrypsin-like activity of 20S proteasome using suc-LLVY-AMC as substrate preincubated for 10 mins before substrate addition at pH 2.0 by fluorescence assay
Outline: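 Inhibitor from 0.1 M ethanol stock diluted into pH 2.0 buffer (0.148 M HCl, 0.052 M KCl) and equilibrated overnight at room temperature (24 h per text). 20S proteasome SDS-activated, preincubated 10 min with inhibitor; Suc-LLVY-AMC added; fluorescence (ex 360/em 460 nm) read after 30 min. Assay-well pH checked. Quadruplicates; variable-slope sigmoidal fit.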

Mus musculus = species on record: Mus musculus; assay: Inhibition of proteasome in mouse tumor cells relative to inhibition in blood cells; format: subcellular; details: concentration not given here
[6] = Inhibition of intracellular chymotrypsin-like activity of 20S proteasome in human HEK293 cells after 24 hrs by fluorescence plate reader; format: cell-based; details: HEK293, 24 h
Outline: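 HEK 293 ZsGreen proteasome-sensor cells (stable ZsGreen–ornithine decarboxylase degron fusion, G418 maintenance) seeded 3.2 × 10⁴ per well, grown 24 h. Then 24 h with inhibitor at 37 °C, 5% CO₂. Cells lysed in HEPES/EDTA/5% Triton buffer for 1 h; fluorescence ex 485/em 535 nm. Quadruplicates; variable-slope sigmoidal fit.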

[7] = Ratio of CC50 for human follicular small-cell lymphocytic leukemia cells to IC50 for chymotrypsin-like activity of 20S proteasome at pH 2.0

IC50 [4]: 14 nM | IC50 [5]: 10 nM | inhibition (Mus musculus): 44.8% | IC50 [6]: 27 nM
SMILES: CC(C)C[C@H](NC(=O)[C@H](Cc1ccccc1)NC(=O)c1cnccn1)B(O)O [BORTEZOMIB]
Ratio IC50 (HEK293): 2.7 | Ratio CC50/IC50 [1]: 0.16 | CC50 at 24 h [2]: 347 nM | CC50 at 24 h [3]: 4 nM | Ratio CC50/IC50 [7]: 0.4
